# HTRA1 inhibitor = inhibitors of human serine peptidase HTRA1 | inhibition, % at 5.96 µM | 340,000 tested, 0.5% active | AID 504803 | recombinant HTRA1, FP-rhodamine activity-based probe, fluorescence polarization; in the data active means inhibition above about 36%;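 further: 0% = enzyme with DMSO and 100% = wells lacking enzyme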
# ABHD4 inh = inhibitors of mouse ABHD4; inhibition, % at 8.92 µM; 370,000 tested, 0.54% active; AID 720543; purified mABHD4, FP-Rh probe fluorescence polarization;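 active means inhibition exceeding the mean over every tested compound plus 3 SD, cut at about 30% in these data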;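 further: 0% = plate median of compound wells and 100% = S159A mutant with DMSO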
#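 Assay system: mABHD4 protein; medium: HEPES pH 7.0, NaCl, Pluronic buffer; dosing: 8.92 µM, single dose; schedule: 45 min + 60 min at 25 °C; signal: FP readout, ex 525 nm / em 598 nm; read-out: normalized percent inhibition of probe labeling; repeats: single replicate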
# PAD4 FP inh = PAD4 (human) enzyme inhibition | recombinant PAD4, RCA probe fluorescence polarization | inhibition, % at 6.36 µM | 330,000 tested, 0.41% active | AID 485272;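 active means percent inhibition above a cutoff equal to the mean of all tested compounds plus 3 SD, cut at about 15% in these data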;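 further: 0% = PAD4 with RCA probe and DMSO and 100% = probe without PAD4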
# Target sequence (Q9UM07 whole entry, looked up): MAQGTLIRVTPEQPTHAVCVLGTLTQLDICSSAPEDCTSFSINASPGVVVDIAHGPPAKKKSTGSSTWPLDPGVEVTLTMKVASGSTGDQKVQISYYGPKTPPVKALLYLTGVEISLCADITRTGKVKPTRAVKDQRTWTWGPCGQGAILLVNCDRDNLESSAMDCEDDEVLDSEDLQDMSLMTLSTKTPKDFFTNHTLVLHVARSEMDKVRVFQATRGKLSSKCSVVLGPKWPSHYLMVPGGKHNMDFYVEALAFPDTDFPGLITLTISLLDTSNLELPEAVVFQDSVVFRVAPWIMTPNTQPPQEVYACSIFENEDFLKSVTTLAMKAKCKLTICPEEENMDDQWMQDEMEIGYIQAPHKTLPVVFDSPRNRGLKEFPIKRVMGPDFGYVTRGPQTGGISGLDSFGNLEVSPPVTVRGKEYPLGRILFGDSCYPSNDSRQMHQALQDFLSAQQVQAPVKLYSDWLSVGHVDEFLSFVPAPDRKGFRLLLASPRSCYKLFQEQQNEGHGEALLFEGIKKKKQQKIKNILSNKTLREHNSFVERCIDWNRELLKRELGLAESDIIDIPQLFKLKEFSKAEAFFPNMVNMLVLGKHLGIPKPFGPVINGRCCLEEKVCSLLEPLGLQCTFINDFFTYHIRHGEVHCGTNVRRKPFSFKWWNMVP
# SIAE inh = blocks human sialic acid acetylesterase; 370,000 tested, 0.69% active; SIAE FP-Rh probe binding, fluorescence polarization; AID 1053197; inhibition, % at 9.66 µM; Q9HAT2;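 active means inhibition above a cutoff: mean of compounds within the control limits plus 3 SD of those, cut at about 17% in these data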;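 further: 0% = plate median of compound wells and 100% = probe without SIAE protein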
# PRMT1 inh = PRMT1 (human) inhibition, primary screen. Q99873. recombinant PRMT1, activity-based probe fluorescence polarization. inhibition, % at 2.79 µM. 370,000 tested, 1.3% active;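 active means inhibition above about 21% made by adding two undisclosed values, limit read from the data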
# TCR-CD3 inh = inhibitors of human TCR-CD3 interaction; AID 651800; inhibition, % at 9.4 µM; 360,000 tested, 0.37% active; TAMRA-labeled TCR probe fluorescence, biochemical; in the data active means inhibition above about 19%;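 further: recombinant mutant TCR 2C K166C tagged with TAMRA read by polarization; 0% = receptor in buffer alone and 100% = receptor with positive control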
# HTRA1 conf = HTRA1 (human) inhibition, confirmation. shares compounds with HTRA1 inhibitor. recombinant HTRA1, FP-rhodamine activity-based probe, fluorescence polarization. inhibition, % at 5.96 µM. 1,600 tested, 66% active. AID 540248;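 active means mean inhibition over three repeats above a set limit taken from the earlier primary screen, cut at about 37% in these data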;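 further: 0% = HTRA1 with DMSO and 100% = wells lacking HTRA1; inhibitors block probe binding so polarization drops and inhibition rises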
# An asterisk follows results filed as active; nt = not tested or not shown. Most compounds without a hit are left out; they make up all but 2.9% or so of the library.
SMILES,HTRA1 inhibitor,ABHD4 inh,PAD4 FP inh,SIAE inh,PRMT1 inh,TCR-CD3 inh,HTRA1 conf
CNC(=S)N/N=C/c1cn(CCOc2ccccc2OC)c2ccccc12,3,-4,-2,11,1,-2,nt
O=C(NCCc1ccccn1)c1ccc2c(c1)ncn2C1CCCCC1,nt,2,nt,4,1,nt,nt
CCOc1cc(N2CCOCC2)c(OCC)cc1NC(=O)c1nn(CC)c(=O)c2ccccc12,41*,4,0,1,-7,-3,45*
O=C1C=CC(=O)N1c1ccc(Nc2ccccc2)cc1,53*,21,nt,7,11,-25,18
Oc1ccc2ccccc2c1C1Nc2cccc3cccc(c23)N1,52*,nt,-4,nt,nt,nt,23
CN(C)CCCNc1cc(C(C)(C)C)nc2c(-c3ccc(Cl)cc3)cnn12,49*,26,7,6,5,-9,70*
COc1cc(C(C(=O)NC(C)(C)C)N(C(=O)CNC(=O)c2cccs2)c2ccc(C(C)C)cc2)cc(OC)c1OC (stereo not given),39*,5,nt,5,4,-7,49*
C=CCn1c(C)cc(-c2csc(NC)n2)c1C,42*,17,nt,6,17,-9,28
Cc1ccc2ccc(C)[n+](CCCS(=O)(=O)[O-])c2c1,3,0,-10,6,-2,2,nt
CC(=O)Oc1cc(C(=O)OCC(=O)NC23CC4CC(CC(C4)C2)C3)cc(OC(C)=O)c1OC(C)=O,66*,24,nt,10,6,49*,75*
CN(C)c1ccc(NC(=O)Cn2cc3c(n2)CCCC3)cc1,44*,5,3,3,0,-9,59*
CC1(OC(=O)C2CCCC2)C(=O)C=C2C=C(c3ccsc3)N(CCc3c[nH]c4ccccc34)C=C2C1=O (stereo not given),36*,nt,-17,nt,nt,nt,17
COC(=O)C1=NN(C(=O)c2cccc(Br)c2)C(O)(c2ccc(Cl)cc2)C1 (stereo not given),66*,9,-5,3,0,4,65*
COC(=O)CCC(=O)OC1(C)C(=O)C2=CN(C3CCCC3)C(c3ccc(OC)cc3)=CC2=C(Br)C1=O (stereo not given),61*,9,-23,6,4,-4,52*
Cn1nnnc1SCC(=O)Nc1ccc(Oc2ccccc2)cc1,-6,-8,1,2,1,5,nt
COc1ccc(/C=C/C(=O)NC(=S)NNC(=O)Cc2cccs2)cc1,8,3,2,3,-2,11,nt
CC(C)(C)c1ccc(S(=O)(=O)N2CCC(c3cn4ccccc4n3)CC2)cc1,nt,2,nt,-3,-1,nt,nt
COc1ccc(C2C(C#N)=C(N)OC3=C2C(=O)CC(C)(C)C3)cc1Cn1nc(C)c([N+](=O)[O-])c1C (stereo not given),-3,1,-3,3,0,1,nt
CCNC(=O)Nc1ccc2c(c1)C(=O)N(C)[C@H]1CC[C@H](CC(=O)N[C@H](C)c3ccccc3)O[C@@H]1CO2,nt,11,nt,12,-2,nt,nt
NS(=O)(=O)c1ccc2c(c1)C1C=CCC1C(C1CC=CCC1)N2 (stereo not given),64*,26,-7,10,37*,1,38*
COc1ccc(Cl)cc1NC(=O)CSc1nc2sccc2c(=O)[nH]1,-20,-5,-5,-9,5,-3,nt
COC(=O)C1CN(Cc2ccc(OC)cc2)CCS(=O)(=O)N1Cc1cn(Cc2ccc(C)cc2)nn1 (stereo not given),nt,0,nt,-1,-4,nt,nt
Cn1c(/C=N/Nc2nc3ccccc3[nH]2)nc2ccccc21,36*,27,-3,-4,0,-9,44*
CCCCOCCCNC(=O)C[C@@H]1C(=O)N(Cc2ccc(OC)cc2)/C2=C/CCCCC[C@@]21C(=O)OCC,nt,-5,nt,9,-4,nt,nt
C=CCn1c(C)cc(-c2csc(N)n2)c1C,60*,20,-6,8,15,1,31
SMILES,HTRA1 inhibitor,ABHD4 inh,PAD4 FP inh,SIAE inh,PRMT1 inh,TCR-CD3 inh,HTRA1 conf
O=C(/C=C(\Nc1cc(Cl)c(Cl)c(Cl)c1)c1ccccc1)c1ccccc1,nt,3,nt,5,-3,-5,nt
COc1ccc(OC)c(/C=N/NC(=O)CCc2ccc(O)c(O)c2)c1,53*,12,3,-2,48*,5,79*
C(=N\NC1=Nc2cccc3cccc1c23)/c1ccccn1,49*,21,nt,-2,-3,4,50*
CC(C)NC(=S)N/N=C/c1cc(Br)ccc1O,37*,8,-6,16,3,9,49*
COc1cc(C2C(C(=O)OC(C)C)=C(C)Nc3[nH]c(=O)[nH]c(=O)c32)ccc1O (stereo not given),-7,-3,-1,4,0,2,nt
COc1cccc(/C=C2\CC3(OC(=O)c4ccc(F)cc4)CCCN2C3)c1 (stereo not given),nt,5,nt,1,3,nt,nt
CS(=O)(=O)N1CCC(C(=O)NCC2COc3ccccc3O2)CC1 (stereo not given),nt,5,nt,-1,0,nt,nt
COC(=O)C1=C(C)N(Cc2cccc(C(F)(F)F)c2)C(=NCC2CC2)NC1c1cccc(Cl)c1 (stereo not given),nt,11,nt,2,-1,-2,nt
CC(=O)OC(C)C1C2=C(C(=O)CC1(C)O)C(=O)c1c(ccc(-c3ccc4c(c3O)C(=O)C3=C(C4=O)C(C(C)OC(C)=O)C(C)(O)CC3=O)c1O)C2=O (stereo not given),48*,47*,nt,1,10,0,87*
COCc1cc(C)nc(SCC(=O)Nc2ccc3c(c2)OCCO3)c1C#N,2,-5,0,-1,-5,-4,nt
O=C(N/N=C1/CCSC1)c1cc(Br)ccc1O,45*,11,2,10,1,17,21
Nc1ncc(-c2ccc(F)cc2)nc1N1CCN(CCO)CC1,nt,4,nt,1,3,0,nt
CCCN(CCC)CC(O)Cn1cc(/C=C/C(=O)c2cccs2)c2ccccc21 (stereo not given),-16,7,1,7,-8,1,nt
O=C(NC(=S)NNC(=O)c1cc2ccccc2cc1O)c1ccco1,45*,15,1,0,-11,7,35
COc1ccc(Cn2cc(COC(=O)NCCc3c[nH]c4ccccc34)nn2)cc1,nt,-4,nt,8,0,nt,nt
COc1ccc(OC)c(NC(=O)CS(=O)(=O)c2cn(CC(=O)N3CCOCC3)c3ccccc23)c1,-3,4,-1,-3,0,7,nt
COC(=O)[C@H](CC(C)C)N(CCCc1cn(Cc2ccccc2)nn1)S(=O)(=O)c1ccccc1Br,nt,-9,nt,-6,-2,nt,nt
Cc1cc(C)nc(N2CCCC(C(=O)NC3CCCC3)C2)n1 (stereo not given),2,4,0,4,-1,8,nt
CCn1c2ccccc2c2cc(C=NNC(=O)CSc3nc4ccccc4c(=O)n3-c3ccccc3)ccc21,nt,-2,nt,-8,2,nt,nt
COc1cccc2c1NC(C(=O)O)C1CC=CC21 (stereo not given),62*,nt,1,nt,nt,nt,61*
O=C1CC(NCC2CCCO2)C(=O)N1c1ccc(Cl)cc1 (stereo not given),1,0,5,-3,1,11,nt

# High-throughput results from PubChem.
